The values that follow come from ChEMBL document CHEMBL1154235, “Rational design and semisynthesis of betulinic acid analogues as potent topoisomerase inhibitors” (J Nat Prod, 2009).

The source made the active and inactive calls. The rule behind the calls is not given here.

The target in assay [1] is DNA topoisomerase 2-alpha (Homo sapiens) (UniProt P11388). As to the kind of experiment: Inhibition of topoisomerase 2 alpha catalytic activity assessed as decatenation of kinetoplast DNA at 100 uM after 15 mins by agarose gel electrophoresis.
Sequence of DNA topoisomerase 2-alpha (Homo sapiens) (P11388 whole entry): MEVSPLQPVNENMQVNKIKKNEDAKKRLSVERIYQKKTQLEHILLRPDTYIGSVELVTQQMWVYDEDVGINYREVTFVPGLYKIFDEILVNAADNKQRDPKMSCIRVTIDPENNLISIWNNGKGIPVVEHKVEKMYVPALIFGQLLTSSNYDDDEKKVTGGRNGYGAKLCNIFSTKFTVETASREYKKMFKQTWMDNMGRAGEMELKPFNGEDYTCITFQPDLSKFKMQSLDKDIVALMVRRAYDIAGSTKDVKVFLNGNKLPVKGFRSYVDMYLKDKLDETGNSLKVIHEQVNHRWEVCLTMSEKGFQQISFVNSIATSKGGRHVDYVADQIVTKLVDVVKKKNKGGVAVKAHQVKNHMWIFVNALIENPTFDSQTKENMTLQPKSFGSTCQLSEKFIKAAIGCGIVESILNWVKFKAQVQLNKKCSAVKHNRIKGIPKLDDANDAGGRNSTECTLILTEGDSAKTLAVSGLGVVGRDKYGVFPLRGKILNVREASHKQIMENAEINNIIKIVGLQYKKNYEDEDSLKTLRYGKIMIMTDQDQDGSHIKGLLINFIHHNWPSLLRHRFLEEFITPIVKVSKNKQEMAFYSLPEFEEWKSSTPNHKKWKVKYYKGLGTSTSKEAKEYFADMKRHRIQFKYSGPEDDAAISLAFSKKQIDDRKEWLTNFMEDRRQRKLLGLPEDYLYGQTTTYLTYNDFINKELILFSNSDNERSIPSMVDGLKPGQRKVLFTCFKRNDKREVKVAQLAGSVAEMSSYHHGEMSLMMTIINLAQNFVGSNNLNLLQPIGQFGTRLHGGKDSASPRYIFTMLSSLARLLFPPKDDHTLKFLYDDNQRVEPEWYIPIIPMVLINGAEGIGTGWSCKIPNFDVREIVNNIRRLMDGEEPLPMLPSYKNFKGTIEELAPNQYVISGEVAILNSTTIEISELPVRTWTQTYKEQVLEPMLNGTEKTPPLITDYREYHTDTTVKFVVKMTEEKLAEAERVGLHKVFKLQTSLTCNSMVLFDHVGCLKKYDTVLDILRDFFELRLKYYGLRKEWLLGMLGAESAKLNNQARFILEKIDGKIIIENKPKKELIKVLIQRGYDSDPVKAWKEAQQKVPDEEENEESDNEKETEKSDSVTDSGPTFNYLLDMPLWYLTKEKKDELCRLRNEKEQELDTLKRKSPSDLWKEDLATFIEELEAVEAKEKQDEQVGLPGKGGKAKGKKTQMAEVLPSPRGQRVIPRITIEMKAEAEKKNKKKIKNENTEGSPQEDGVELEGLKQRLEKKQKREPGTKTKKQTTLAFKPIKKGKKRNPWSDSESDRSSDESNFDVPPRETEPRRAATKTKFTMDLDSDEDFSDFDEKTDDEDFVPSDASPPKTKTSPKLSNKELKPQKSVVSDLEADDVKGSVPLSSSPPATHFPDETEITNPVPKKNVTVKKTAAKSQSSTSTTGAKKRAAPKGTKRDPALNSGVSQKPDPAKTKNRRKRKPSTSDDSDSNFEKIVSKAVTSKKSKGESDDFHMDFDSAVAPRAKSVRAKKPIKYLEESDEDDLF
The test system of the next assay is SW948. In words: Antiproliferative activity against human SW948 cells after 3 days by XTT assay. Format: functional, cell-based. To be noted: SW948, 72 h. The essentials: (§1)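 Cells plated at 4000/well and grown 1 day at 37 °C, then exposed to a range of drug concentrations for 3 more days. Read-out by XTT tetrazolium reduction on a plate reader. Each concentration run in triplicate. IC50 taken from a linear-quadratic fit. Assays repeated two or three times and reported as mean ± SE. HCT-116 kept in modified McCoy's 5a and SW948 in Leibovitz's L-15, each with 10% heat-inactivated FBS and 2 mM L-glutamine.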
(Tetrazolium assays rely on reduction of a dye to a coloured formazan, in cell work by metabolically active cells.)

Assay [2] has as its system MDA-MB-231. As to the kind of experiment: Antiproliferative activity against human MDA-MB-231 cells after 3 days by MTT assay. The class given is functional, cell-based. As to conditions: MDA-MB-231, 72 h. The essentials:
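MDA-MB-231 cells kept in RPMI 1640 with 10% heat-inactivated FBS and 25 mM HEPES at 37 °C in 5% CO2. Plated at about 15 000/well and preincubated 1 day, then exposed to compound for 3 days at 37 °C, with doses in triplicate. MTT added for 4 h, formazan dissolved in detergent overnight at room temperature in the dark, OD read at 580 nm against a cell-free blank. Cell numbers from a calibration curve; IC50 from dose-response curves.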

For the next assay, the system named is HCT-116. In words: Antiproliferative activity against human HCT116 cells after 3 days by XTT assay. Format: functional, cell-based. To be noted: HCT-116, 72 h. The essentials: as §1
The target of assay [3] is T1, DNA topoisomerase 1 (Homo sapiens) (UniProt P11387).
T1 sequence (whole entry): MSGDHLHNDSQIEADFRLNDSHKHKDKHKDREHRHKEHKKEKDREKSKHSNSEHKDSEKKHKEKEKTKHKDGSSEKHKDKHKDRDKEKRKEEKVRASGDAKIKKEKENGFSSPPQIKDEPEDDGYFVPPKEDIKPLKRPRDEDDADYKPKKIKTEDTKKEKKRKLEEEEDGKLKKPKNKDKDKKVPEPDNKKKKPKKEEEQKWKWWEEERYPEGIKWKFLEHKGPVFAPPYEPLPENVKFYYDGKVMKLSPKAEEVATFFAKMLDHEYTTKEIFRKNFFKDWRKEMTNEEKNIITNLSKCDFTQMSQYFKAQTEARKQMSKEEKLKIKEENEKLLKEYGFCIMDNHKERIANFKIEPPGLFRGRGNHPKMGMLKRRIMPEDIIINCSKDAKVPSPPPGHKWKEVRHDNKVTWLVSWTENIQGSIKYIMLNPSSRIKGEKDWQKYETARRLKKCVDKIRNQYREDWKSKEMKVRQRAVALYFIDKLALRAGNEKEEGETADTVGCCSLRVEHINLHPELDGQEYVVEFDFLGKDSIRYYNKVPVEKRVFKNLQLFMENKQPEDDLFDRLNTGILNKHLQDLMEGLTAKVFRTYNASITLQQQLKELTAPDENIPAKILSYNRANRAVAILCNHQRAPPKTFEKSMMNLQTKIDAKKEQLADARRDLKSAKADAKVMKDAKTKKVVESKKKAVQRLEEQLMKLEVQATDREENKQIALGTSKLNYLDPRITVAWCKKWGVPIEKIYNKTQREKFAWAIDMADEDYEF
In words: Inhibition of topoisomerase 1 catalytic activity assessed as relaxation of supercoiled plasmid DNA at 100 uM after 30 mins by agarose gel electrophoresis. In a few lines:
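Compound at 100 µM final with topoisomerase I (2U), 37 °C 30 min. Stopped with 1% SDS, proteinase K digestion, 1% agarose TAE gel, ethidium bromide stain, imaging quantitation. Scored 0 to 3+ against camptothecin.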

In the next assay the test system is HL-60(TB). In words: Growth inhibition of human HL-60(TB) cells. The class given is functional.
In assay [4] the test system is MDA-MB-231. In words: Growth inhibition of human MDA-MB-231 cells. The class given is functional.

One may read the IC50 as the concentration at which inhibition is half-maximal. A low value points to greater potency in that assay. Turning to `CC1(C)[C@@H](O)CC[C@]2(C)[C@H]3CC[C@@H]4[C@H]5[C@H]([C@]6(C)CO6)CC[C@]5(C(=O)O)CC[C@@]4(C)[C@]3(C)CC[C@@H]12`, the inhibition result in assay [1] and in assay [3] was “inactive” throughout. Further, the values for the IC50 with SW948, in the assay with MDA-MB-231 [2] and in the assay on HCT-116 were greater than 25 µM, 4.08 µM and greater than 25 µM, respectively.
As for `C=C(C)[C@@H]1CC[C@]2(C(=O)O)CC[C@]3(C)[C@H](CC[C@@H]4[C@@]5(C)CC[C@H](OS(=O)(=O)c6ccccc6)C(C)(C)[C@@H]5CC[C@]43C)[C@@H]12`, in assay [1], the inhibition entry was “Active”. For the same molecule, the IC50 worked out at 6.84 µM in the assay with SW948, 0.8 µM with MDA-MB-231 [2] and 21.3 µM with HCT-116. Further, in assay [3], the inhibition entry is “inactive”.
As to `COc1cc([C@@H]2c3cc4c(cc3[C@@H](O[C@@H]3O[C@@H]5CO[C@@H](C)O[C@H]5[C@H](O)[C@H]3O)[C@H]3COC(=O)[C@H]23)OCO4)cc(OC)c1O` [ETOPOSIDE], the inhibition result in assay [1] is “Active”. This molecule also displayed an IC50 in the assay on SW948 of 1.3 µM.
For the molecule `C=C(C=O)[C@@H]1CC[C@]2(C(=O)O)CC[C@]3(C)[C@H](CC[C@@H]4[C@@]5(C)CC[C@H](O)C(C)(C)[C@@H]5CC[C@]43C)[C@@H]12`, the inhibition entry in assay [1] was “inactive”. Besides, the IC50 in the assay on SW948 is 14.9 µM; in the assay with MDA-MB-231 [2] it was 1.37 µM; with HCT-116, 4.38 µM. Also, the inhibition result in assay [3] is “Active”.
The matching figures for `C=C(C)[C@@H]1CC[C@]2(C(=O)O)CC[C@]3(C)[C@H](CC[C@@H]4[C@@]5(C)CCC(=O)C(C)(C)[C@@H]5CC[C@]43C)[C@@H]12` [BETUNOLIC ACID]: “inactive”, 19.2 µM, 9.77 µM, 2.61 µM and “inactive”.
For the molecule `C=C(C)[C@@H]1CC[C@]2(C(=O)O)CC[C@]3(C)[C@H](CC[C@@H]4[C@@]5(C)CC[C@H](OC(=O)Nc6ccc(-c7ccccc7)cc6)C(C)(C)[C@@H]5CC[C@]43C)[C@@H]12`, the inhibition result in assay [1] was “Active”. Moreover, the IC50 with SW948, in the assay with MDA-MB-231 [2] and in the assay with HCT-116 was greater than 25 µM each time. Also, in assay [3], the inhibition entry was “inactive”.
As to `CC[C@@]1(O)C(=O)OCc2c1cc1n(c2=O)Cc2cc3ccccc3nc2-1` [CAMPTOTHECIN], the IC50 worked out at 0.16 µM with SW948 and 0.13 µM in the assay on HCT-116.
In the case of `C[C@H](C=O)[C@@H]1CC[C@]2(C(=O)O)CC[C@]3(C)[C@H](CC[C@@H]4[C@@]5(C)CC[C@H](O)C(C)(C)[C@@H]5CC[C@]43C)[C@@H]12`, the inhibition result in assay [1] is “inactive”. Also, the IC50 was greater than 25 µM in the assay on SW948, 0.17 µM with MDA-MB-231 [2] and greater than 25 µM with HCT-116. Also, in assay [3], the inhibition entry is “Active”.
In the case of `C=C(C)[C@@H]1CC[C@]2(C(O)=S)CC[C@]3(C)[C@H](CC[C@@H]4[C@@]5(C)CC[C@H](OP(=S)(S)c6ccc(OC)cc6)C(C)(C)[C@@H]5CC[C@]43C)[C@@H]12` (stereo partly specified), the inhibition result in assay [1] and in assay [3] was “Active” throughout. Also, the IC50 in the assay on SW948 is greater than 25 µM; in the assay with MDA-MB-231 [2], 9.83 µM; in the assay with HCT-116, greater than 25 µM.
`C=CCNC(=O)O[C@H]1CC[C@]2(C)[C@H]3CC[C@@H]4[C@H]5[C@H](C(=C)C)CC[C@]5(C(=O)O)CC[C@@]4(C)[C@]3(C)CC[C@H]2C1(C)C`: in assay [1], the inhibition entry is “Active”. For the same molecule, the figures for the IC50 in the assay with SW948, in the assay on MDA-MB-231 [2] and in the assay with HCT-116 were 17.6 µM, 0.65 µM and 17.7 µM, respectively. The inhibition result in assay [3] was “inactive”.
The matching figures for `C=C(C)[C@@H]1CC[C@]2(C(=O)O)CC[C@]3(C)[C@H](CC[C@@H]4[C@@]5(C)CC[C@H](OC(=O)Nc6cccc7ccccc67)C(C)(C)[C@@H]5CC[C@]43C)[C@@H]12`: “Active”, greater than 25 µM, greater than 25 µM, greater than 25 µM and “inactive”.
For `C=C(C)[C@@H]1CC[C@]2(C(=O)NS(=O)(=O)c3ccccc3)CC[C@]3(C)[C@H](CC[C@@H]4[C@@]5(C)CC[C@H](OC(=O)NS(=O)(=O)c6ccccc6)C(C)(C)[C@@H]5CC[C@]43C)[C@@H]12`, the inhibition result in assay [1] and in assay [3] was “Active” in each case. For the same molecule, the IC50 with SW948 is 17.4 µM; with MDA-MB-231 [2], 0.92 µM; in the assay with HCT-116, 13.3 µM.
Regarding `C=C(C)[C@@H]1CC[C@]2(C(=O)O)CC[C@]3(C)[C@H](CC[C@@H]4[C@@]5(C)CC[C@H](OC(=O)NCc6ccccc6)C(C)(C)[C@@H]5CC[C@]43C)[C@@H]12`, the inhibition result in assay [1] and in assay [3] was “Active” in each case. Besides, the IC50 with SW948 is greater than 25 µM; in the assay with MDA-MB-231 [2] it was 0.45 µM; with HCT-116, 22.2 µM.
A word on the GI50: it is the concentration at which growth is held to half of that of the control. As to `C=C(C)[C@@H]1CC[C@]2(C(=O)O)CC[C@]3(C)[C@H](CC[C@@H]4[C@@]5(C)CC[C@H](O)C(C)(C)[C@@H]5CC[C@]43C)[C@@H]12` [BETULINIC ACID], the inhibition result in assay [1] and in assay [3] was “inactive” throughout. Further, the GI50 in the assay on HL-60(TB) was 3.16 µM; in the assay on MDA-MB-231 [4] it was 3.98 µM. Moreover, the IC50 in the assay on SW948 amounted to 10.5 µM; in the assay on MDA-MB-231 [2], 15.2 µM; with HCT-116 it was 13.5 µM.
In the case of `C=C(C)[C@@H]1CC[C@]2(C(O)=S)CC[C@]3(C)[C@H](CC[C@@H]4[C@@]5(C)CCC(=O)C(C)(C)[C@@H]5CC[C@]43C)[C@@H]12`, the inhibition entry in assay [1] and in assay [3] was “inactive” in each case. Further, the IC50 in the assay with SW948, with MDA-MB-231 [2] and with HCT-116 was greater than 25 µM in each case.
